Source: ChEMBL document CHEMBL5506039, “Discovery and Optimization of Tambjamines as a Novel Class of Antileishmanial Agents” (J Med Chem, 2024)

How the values were obtained:
Leishmania mexicana [1] = test: Antileishmanial activity against Leishmania mexicana MNYC/BZ/62/M379 amastigotes expressing red-shifted firefly luciferase from integrated ribosomal (28S) RNA locus infected in mouse J774.A1 cells assessed as parasite survival at 0.1 uM measured after 96 hrs by luminescence based analysis relative to control; type: functional; details: MNYC/BZ/62/M379, J774.A1
Leishmania mexicana [2] = test: Antileishmanial activity against Leishmania mexicana MNYC/BZ/62/M379 amastigotes expressing red-shifted firefly luciferase from integrated ribosomal (28S) RNA locus infected in mouse J774.A1 cells assessed as reduction in parasite survival measured after 96 hrs by luminescence based analysis; type: functional, organism-based; details: MNYC/BZ/62/M379, J774.A1, 96 h
Method in brief: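 J774A.1 macrophages infected with stationary-phase luciferase-expressing promastigotes at 10:1 parasites:macrophage, overnight at 37 °C, 5% CO₂. Non-internalized parasites washed off and 1 × 10⁴ cells/well replated in MEM/10% HI-FBS. Compounds in DMSO added as serial 3-fold dilutions (typically 10 μM–1 nM) for 96 h. Luciferase luminescence read; EC50 from log-transformed sigmoidal variable-slope fit. Mean ± SD of ≥2 independent experiments.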

[3] = Cytotoxicity against mouse J774.A1 cells assessed as cell survival at 0.1 uM measured after 96 hrs by SYBR Green II dye based analysis relative to control; type: toxicity; details: read-out: Survival
Method in brief: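 Uninfected J774A.1 mouse macrophages were plated at 1 × 10⁴ cells/well in DMEM with 10% heat-inactivated FBS and left 3 h at 37 °C to reattach. Compounds were added from DMSO, and analogues were screened at 0.1 μM. After 96 h at 37 °C in 5% CO₂, medium was removed. SYBR Green II (1:1000 in 1% Triton/PBS) was added for 1 h in the dark at room temperature, and fluorescence was read at Ex 485/Em 535 as a DNA-content measure of viability.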

[4] = Cytotoxicity against mouse J774.A1 cells assessed as reduction in cell survival measured after 96 hrs by SYBR Green II dye based analysis; type: toxicity
Method in brief: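 Uninfected J774A.1 macrophages, 1 × 10⁴ cells/well in DMEM/10% HI-FBS, reattached 3 h, then exposed to compounds for 96 h. DNA content read after lysis with SYBR Green II (1:1000 in 1% Triton/PBS), 1 h dark at room temperature, fluorescence Ex 485/Em 535.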

[5] = Therapeutic index, ratio of EC50 for mouse J774.A1 cells to EC50 for antileishmanial activity against Leishmania mexicana MNYC/BZ/62/M379 amastigotes expressing red-shifted firefly luciferase from integrated ribosomal (28S) RNA locus infected in mouse J774.A1 cells; type: toxicity, cell-based; details: read-out: TI
[6] = Metabolic stability in pre-warmed pooled human liver microsomes assessed as half life at 1 uM measured upto 60 mins by LC-MS analysis; type: ADME, Microsome
Method in brief: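 Compound at 1 μM final with 0.5 mg/mL pooled human or mouse liver microsomes, 1.3 mM NADP and 3.3 mM MgCl₂ in 100 mM potassium phosphate, pH 7.4. Reaction started with 1 U/mL G6PD at 37 °C with shaking.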

## FC(F)(F)Oc1ccc(OC2=CC(c3ccc[nH]3)=N/C2=C\NCC2CCCCCC2)cc1
Leishmania mexicana [1]
  survival at 0.1 µM: 42.9%
Leishmania mexicana [2]
  EC50: 167 nM
[3]
  viability at 96 h, 0.1 µM: 97.6%
[4]
  EC50 at 96 h: 717 nM
[5]
  selectivity ratio: 4.3

## FC(F)(F)Oc1ccc(OC2=CC(c3ccc[nH]3)=N/C2=C\NC2CCCCCC2)cc1
Leishmania mexicana [1]
  survival at 0.1 µM: 43%
Leishmania mexicana [2]
  EC50: 155 nM
[3]
  viability at 96 h, 0.1 µM: 82.8%
[4]
  EC50 at 96 h: 642 nM
[5]
  selectivity ratio: 4.1

## CCCCCCN/C=C1\N=C(c2ccc[nH]2)C=C1Oc1ccc(OC(F)(F)F)cc1
Leishmania mexicana [1]
  survival at 0.1 µM: 46.1%
Leishmania mexicana [2]
  EC50: 303 nM
[3]
  viability at 96 h, 0.1 µM: 110%
[4]
  EC50 at 96 h: 1100 nM
[5]
  selectivity ratio: 3.6

## Cc1ccc(N/C=C2\N=C(c3ccc[nH]3)C3=C2CCCC3)cc1.Cl
Leishmania mexicana [1]
  survival at 0.1 µM: 112%
[3]
  viability at 96 h, 0.1 µM: 95.1%
[6]
  half-life at 1 µM: 42.1 min

## CCCCCCCCCCCN/C=C1\N=C(c2ccc[nH]2)C=C1Oc1ccc(OC(F)(F)F)cc1
Leishmania mexicana [1]
  survival at 0.1 µM: 58%
[3]
  viability at 96 h, 0.1 µM: 96.7%

## CCCCCCCCCCCN/C=C1\N=C(c2ccc[nH]2)C=C1OC
Leishmania mexicana [1]
  survival at 0.1 µM: 11.9%
Leishmania mexicana [2]
  EC50: 47.5 nM
[3]
  viability at 96 h, 0.1 µM: 112%
[4]
  EC50 at 96 h: > 1000 nM
[5]
  selectivity ratio: > 21

## C[C@H]1CC[C@@H](N/C=C2\N=C(c3ccc[nH]3)C=C2Oc2ccc(OC(F)(F)F)cc2)CC1
Leishmania mexicana [1]
  survival at 0.1 µM: 79.9%
[3]
  viability at 96 h, 0.1 µM: 112%

## C[C@H]1CC[C@H](N/C=C2\N=C(c3ccc[nH]3)C=C2c2ccc(OC(F)(F)F)cc2)CC1
Leishmania mexicana [1]
  survival at 0.1 µM: 81.6%
[3]
  viability at 96 h, 0.1 µM: 116%

## COC1=CC(c2ccc[nH]2)=N/C1=C\Nc1ccccc1OC(F)(F)F
Leishmania mexicana [1]
  survival at 0.1 µM: 69.9%
[3]
  viability at 96 h, 0.1 µM: 81%

## C[C@H]1CC[C@H](N/C=C2\N=C(c3ccc[nH]3)C=C2Oc2ccc(Cl)cc2)CC1
Leishmania mexicana [1]
  survival at 0.1 µM: 27.5%
Leishmania mexicana [2]
  EC50: 72.3 nM
[3]
  viability at 96 h, 0.1 µM: 80.1%
[4]
  EC50 at 96 h: 321 nM
[5]
  selectivity ratio: 4.4

## CC1=C/C(=C/NC2CCCCCCC2)N=C1c1ccc[nH]1
Leishmania mexicana [1]
  survival at 0.1 µM: 48.6%
[3]
  viability at 96 h, 0.1 µM: 150%

## FC(F)(F)Oc1ccc(OC2=CC(c3ccc[nH]3)=N/C2=C\NC2CCCCCCC2)cc1
Leishmania mexicana [1]
  survival at 0.1 µM: 37.6%
Leishmania mexicana [2]
  EC50: 99 nM
[3]
  viability at 96 h, 0.1 µM: 92.9%
[4]
  EC50 at 96 h: 982 nM
[5]
  selectivity ratio: 9.9

## CCCCCCCCCCCCCCCCOP(=O)([O-])OCC[N+](C)(C)C [MILTEFOSINE]
Leishmania mexicana [1]
  survival at 0.1 µM: 0.02%
Leishmania mexicana [2]
  EC50: 3460 nM
[3]
  viability at 96 h, 0.1 µM: 39.2%
[4]
  EC50 at 96 h: > 100000 nM
[5]
  selectivity ratio: > 29

## CC1=C(C)/C(=C/Nc2ccc(Cl)cc2)N=C1c1ccc[nH]1
Leishmania mexicana [1]
  survival at 0.1 µM: 92.2%
[3]
  viability at 96 h, 0.1 µM: 88.1%

## Clc1ccc(N/C=C2\N=C(c3ccc[nH]3)C3=C2CCCC3)cc1
Leishmania mexicana [1]
  survival at 0.1 µM: 103%
[3]
  viability at 96 h, 0.1 µM: 67.2%

## CCC1=C/C(=C/NC2CCCCCCC2)N=C1c1ccc[nH]1
Leishmania mexicana [1]
  survival at 0.1 µM: 34.6%
[3]
  viability at 96 h, 0.1 µM: 35.8%

## FC(F)(F)Oc1ccc(N/C=C2\N=C(c3ccc[nH]3)C3=C2CCCC3)cc1
Leishmania mexicana [1]
  survival at 0.1 µM: 84.9%
[3]
  viability at 96 h, 0.1 µM: 92.7%

## CC1=C(C)/C(=C/NC23CC4CC(CC(C4)C2)C3)N=C1c1[nH]c(C)cc1C
Leishmania mexicana [1]
  survival at 0.1 µM: 12.5%
Leishmania mexicana [2]
  EC50: 46.5 nM
[3]
  viability at 96 h, 0.1 µM: 93.2%
[4]
  EC50 at 96 h: 667 nM
[5]
  selectivity ratio: 14

## FC(F)(F)Oc1ccc(C2=CC(c3ccc[nH]3)=N/C2=C\NC2CCCCCC2)cc1
Leishmania mexicana [1]
  survival at 0.1 µM: 77.9%
[3]
  viability at 96 h, 0.1 µM: 95.8%

## COC1=CC(c2ccc[nH]2)=N/C1=C\Nc1ccc(Cl)cc1
Leishmania mexicana [1]
  survival at 0.1 µM: 9.85%
Leishmania mexicana [2]
  EC50: 47 nM
[3]
  viability at 96 h, 0.1 µM: 95.4%
[4]
  EC50 at 96 h: > 1000 nM
[5]
  selectivity ratio: > 21

## CCC1=C(CC)/C(=C/NC2CCCCCC2)N=C1c1ccc[nH]1
Leishmania mexicana [1]
  survival at 0.1 µM: 27.5%
[3]
  viability at 96 h, 0.1 µM: 26.7%

## CC1=C/C(=C/NC2CCCCCC2)N=C1c1ccc[nH]1
Leishmania mexicana [1]
  survival at 0.1 µM: 89%
[3]
  viability at 96 h, 0.1 µM: 127%

## CCC1=C(CC)/C(=C/NC2CCCCCCC2)N=C1c1ccc[nH]1
Leishmania mexicana [1]
  survival at 0.1 µM: 17%
[3]
  viability at 96 h, 0.1 µM: 29.5%

## C(/NC1CCCCCCC1)=C1/N=C(c2ccc[nH]2)C2=C1CCCC2
Leishmania mexicana [1]
  survival at 0.1 µM: 33.4%
[3]
  viability at 96 h, 0.1 µM: 75.8%

## FC(F)(F)Oc1ccc(OC2=CC(c3ccc[nH]3)=N/C2=C\N[C@H]2CC[C@H](C(F)(F)F)CC2)cc1
Leishmania mexicana [1]
  survival at 0.1 µM: 33.2%
Leishmania mexicana [2]
  EC50: 88.7 nM
[3]
  viability at 96 h, 0.1 µM: 108%
[4]
  EC50 at 96 h: 852 nM
[5]
  selectivity ratio: 9.6

## CCC1=C/C(=C/NC2CCCCCC2)N=C1c1ccc[nH]1
Leishmania mexicana [1]
  survival at 0.1 µM: 33.9%
[3]
  viability at 96 h, 0.1 µM: 32.2%

## CC1=C(C)/C(=C/NC2CCCCCC2)N=C1c1[nH]c(C)cc1C
Leishmania mexicana [1]
  survival at 0.1 µM: 43.8%
Leishmania mexicana [2]
  EC50: 182 nM
[3]
  viability at 96 h, 0.1 µM: 56.8%

## FC(F)(F)Oc1ccc(OC2=CC(c3ccc[nH]3)=N/C2=C\NC2CCCCC2)cc1
Leishmania mexicana [1]
  survival at 0.1 µM: 52.7%
Leishmania mexicana [2]
  EC50: 84 nM
[3]
  viability at 96 h, 0.1 µM: 81.3%
[4]
  EC50 at 96 h: 982 nM
[5]
  selectivity ratio: 11.7

## Clc1ccc(OC2=CC(c3ccc[nH]3)=N/C2=C\NC2CCCCCC2)cc1
Leishmania mexicana [1]
  survival at 0.1 µM: 19.8%
Leishmania mexicana [2]
  EC50: 63.7 nM
[3]
  viability at 96 h, 0.1 µM: 100%
[4]
  EC50 at 96 h: 367 nM
[5]
  selectivity ratio: 5.8

## COc1ccc(Oc2ccc(N/C=C3\N=C(c4ccc[nH]4)C(C)=C3C)cc2)cc1
Leishmania mexicana [1]
  survival at 0.1 µM: 108%
[3]
  viability at 96 h, 0.1 µM: 65.9%

## Fc1cc(F)cc(OC2=CC(c3ccc[nH]3)=N/C2=C\NC2CCCCCC2)c1
Leishmania mexicana [1]
  survival at 0.1 µM: 87.2%
[3]
  viability at 96 h, 0.1 µM: 65.8%

## COC1=CC(c2ccc[nH]2)=N/C1=C\NC1CCCCC1
Leishmania mexicana [1]
  survival at 0.1 µM: 7.33%
Leishmania mexicana [2]
  EC50: 40.5 nM
[3]
  viability at 96 h, 0.1 µM: 88.9%
[4]
  EC50 at 96 h: > 1000 nM
[5]
  selectivity ratio: > 25

## CC1=C(C)/C(=C/Nc2ccc(OC(F)(F)F)cc2)N=C1c1ccc[nH]1
Leishmania mexicana [1]
  survival at 0.1 µM: 102%
[3]
  viability at 96 h, 0.1 µM: 77.2%

## COC1=CC(c2ccc[nH]2)=N/C1=C\NC1CCN(Cc2ccccc2)CC1
Leishmania mexicana [1]
  survival at 0.1 µM: 24.6%
Leishmania mexicana [2]
  EC50: 79.5 nM
[3]
  viability at 96 h, 0.1 µM: 124%
[4]
  EC50 at 96 h: 625 nM
[5]
  selectivity ratio: 7.9

## CC1=C(C)/C(=C/Nc2ccc(Oc3ccc(C)cc3)cc2)N=C1c1ccc[nH]1
Leishmania mexicana [1]
  survival at 0.1 µM: 111%
[3]
  viability at 96 h, 0.1 µM: 66.2%

## CC1=C(C)/C(=C/Nc2ccc(C)cc2)N=C1c1ccc[nH]1
Leishmania mexicana [1]
  survival at 0.1 µM: 74%
[3]
  viability at 96 h, 0.1 µM: 54.2%

## CC1=C(C)/C(=C/NCC2CCCCCC2)N=C1c1ccc[nH]1
Leishmania mexicana [1]
  survival at 0.1 µM: 14.2%
Leishmania mexicana [2]
  EC50: 91.7 nM
[3]
  viability at 96 h, 0.1 µM: 53.2%
[4]
  EC50 at 96 h: 1600 nM
[5]
  selectivity ratio: 17

## C[C@H]1CC[C@H](N/C=C2\N=C(c3ccc[nH]3)C=C2Oc2cc(F)cc(F)c2)CC1
Leishmania mexicana [1]
  survival at 0.1 µM: 96.2%
[3]
  viability at 96 h, 0.1 µM: 55.3%
